Source: PubChem BioAssay
Activity calls are given as the source filed them.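 The calls were made as follows, unless noted: active = mean duplicate potentiation above the buffer control mean plus 5 SD of buffer wells; inactive = the rest.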

Assays:
[1] = nonspecific flux increase, KCNQ1-free cells – parental CHO cells, counter-screen for KCNQ1 potentiator project (AID 493006;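 active = duplicate-averaged activation above buffer control mean plus 5 SD of those controls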); conditions: parental CHO-K1 cells, FluxOR thallium flux, at 10 µM; hits give high values
In short: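 Material: untransfected host CHO-K1 cells with FluxOR thallium dye. Timing: overnight 37 °C plating, 90 min RT dye, 20 min compound. Detection: kinetic FluxOR fluorescence, 10 s baseline, 110 s after stimulus. Read-out basis: max-minus-min fluorescence over baseline, percent of buffer-to-R-L3 span. Replicates: duplicate wells per compound, percent values averaged.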

[2] = molecular target: Potassium voltage-gated channel subfamily KQT member 1 (Homo sapiens) (UniProt P51787); assay: enhancement of KCNQ1 channel thallium flux – FluxOR thallium flux, CHO cells, duplicates, confirmation (AID 493007;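 active = potentiation averaged over duplicate wells exceeding buffer-only control mean by more than 3 SD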;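 as to outcome: cells depolarized by a potassium plus thallium sulfate stimulus after compound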); conditions: KCNQ1 cell line, FluxOR thallium flux fluorescence, at 10 µM; hits give high values, % of reference activator effect, buffer zero
In short: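 Test system – KCNQ1-expressing CHO cell line · Incubation – FluxOR dye loading 90 min, compound exposure 20 min, room temperature · Detection – FluxOR Tl+ flux fluorescence, 10 s baseline plus 110 s recording · Controls – buffer-only wells as 0% and R-L3 activator as 100%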

[3] = molecular target: Potassium voltage-gated channel subfamily KQT member 2 (Rattus norvegicus) (UniProt O88943); assay: KCNQ2 thallium flux enhancement – KCNQ2-CHO-K1 cells, selectivity assay for KCNQ1 potentiator project (AID 493009); conditions: FluxOR thallium flux fluorescence, at 10 µM; hits give high values, scaled: buffer 0, activator control 100;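 also: assay conditions were tuned for KCNQ1 rather than KCNQ2 modulators; signal is max minus min fluorescence divided by baseline after thallium stimulus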
[4] = molecular target: Potassium voltage-gated channel subfamily KQT member 1 (Homo sapiens) (UniProt P51787); assay: KCNQ1 activators by electrophysiology – IonWorks patch clamp, KCNQ1-CHO cells, orthogonal assay for KCNQ1 potentiator project, confirmation (AID 493184;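 active = current rise at least 3 SD above the untreated control mean in each of two repeat wells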); conditions: automated patch clamp current, at 10 µM; hits give high values
In short: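 Read-out: Percent current increase versus pre-compound level | Assay system: CHO cells carrying KCNQ1 | Measured by: Automated perforated-patch electrophysiology | Medium: External bath solution at pH 7.4 | Dosing: One dose, 10 µM final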

[5] = molecular target: Potassium voltage-gated channel subfamily E member 1 (Homo sapiens) + Potassium voltage-gated channel subfamily KQT member 1 (Homo sapiens) (UniProt P15382+P51787); assay: KCNQ1-E1 channel activation – thallium flux, CHO-K1 KCNQ1/E1 cells, selectivity assay for KCNQ1 potentiator project, confirmation (AID 493186;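 active = mean duplicate activation above the buffer control mean plus 5 SD of those controls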); conditions: FluxOR thallium flux, at 10 µM; hits give high values
In short: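 Test system: CHO-K1 cells with KCNQ1/E1; dosing: one test concentration; signal: FluxOR Tl+ flux fluorescence, kinetic read; incubation: 90-min dye loading then 20-min compound exposure, both at room temperature; read-out basis: percent of R-L3 effect over buffer; replication: duplicate wells per compound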

Sequence of Potassium voltage-gated channel subfamily KQT member 1 (Homo sapiens) (P51787 whole entry, looked up): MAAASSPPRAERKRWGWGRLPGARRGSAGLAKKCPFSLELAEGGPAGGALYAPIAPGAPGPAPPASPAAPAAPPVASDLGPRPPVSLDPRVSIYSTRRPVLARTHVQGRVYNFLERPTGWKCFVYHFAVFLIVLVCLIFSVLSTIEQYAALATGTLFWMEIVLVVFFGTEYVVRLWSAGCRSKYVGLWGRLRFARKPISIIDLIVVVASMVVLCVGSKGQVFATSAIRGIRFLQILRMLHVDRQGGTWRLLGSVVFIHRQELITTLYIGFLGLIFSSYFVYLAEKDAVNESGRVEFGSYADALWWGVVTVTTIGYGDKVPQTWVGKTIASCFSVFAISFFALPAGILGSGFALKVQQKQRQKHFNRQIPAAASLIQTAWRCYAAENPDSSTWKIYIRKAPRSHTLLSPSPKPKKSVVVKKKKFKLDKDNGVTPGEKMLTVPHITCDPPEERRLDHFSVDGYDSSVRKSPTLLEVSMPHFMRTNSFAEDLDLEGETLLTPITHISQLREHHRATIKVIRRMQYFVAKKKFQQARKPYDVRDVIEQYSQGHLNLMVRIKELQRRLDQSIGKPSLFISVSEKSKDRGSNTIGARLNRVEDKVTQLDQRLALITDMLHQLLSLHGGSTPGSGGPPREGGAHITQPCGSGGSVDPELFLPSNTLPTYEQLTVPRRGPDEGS
Sequence of Potassium voltage-gated channel subfamily E member 1 (Homo sapiens) + Potassium voltage-gated channel subfamily KQT member 1 (Homo sapiens) (P51787 whole entry, looked up): as the sequence (P51787 whole entry, looked up) above
Sequence of Potassium voltage-gated channel subfamily KQT member 2 (Rattus norvegicus) (O88943 whole entry, looked up): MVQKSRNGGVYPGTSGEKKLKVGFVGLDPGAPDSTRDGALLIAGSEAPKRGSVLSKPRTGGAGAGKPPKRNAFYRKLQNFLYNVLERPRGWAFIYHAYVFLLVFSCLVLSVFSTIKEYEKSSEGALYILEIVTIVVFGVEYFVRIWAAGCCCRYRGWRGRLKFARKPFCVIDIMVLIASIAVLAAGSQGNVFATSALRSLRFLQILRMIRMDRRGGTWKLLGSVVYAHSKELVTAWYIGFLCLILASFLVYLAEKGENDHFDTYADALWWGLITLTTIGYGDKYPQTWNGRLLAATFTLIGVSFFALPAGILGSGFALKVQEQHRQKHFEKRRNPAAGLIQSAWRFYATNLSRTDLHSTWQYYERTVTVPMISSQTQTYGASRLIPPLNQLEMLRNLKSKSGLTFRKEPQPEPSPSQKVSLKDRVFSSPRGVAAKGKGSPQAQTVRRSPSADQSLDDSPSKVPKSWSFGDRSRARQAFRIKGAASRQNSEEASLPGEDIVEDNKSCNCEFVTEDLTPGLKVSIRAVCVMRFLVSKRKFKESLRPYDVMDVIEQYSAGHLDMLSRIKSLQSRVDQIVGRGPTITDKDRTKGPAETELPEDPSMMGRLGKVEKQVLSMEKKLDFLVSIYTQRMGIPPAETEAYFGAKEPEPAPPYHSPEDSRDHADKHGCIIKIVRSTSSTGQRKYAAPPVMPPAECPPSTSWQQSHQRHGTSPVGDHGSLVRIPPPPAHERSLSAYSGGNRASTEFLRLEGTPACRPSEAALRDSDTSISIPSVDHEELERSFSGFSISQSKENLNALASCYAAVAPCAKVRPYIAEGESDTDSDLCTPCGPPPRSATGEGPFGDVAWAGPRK

SMILES | outcome [1] | outcome [2] | outcome [3] | outcome [4] | outcome [5] | potentiation [2] | potentiation [3] | activation [5]
S=C1N(c2ccccc2)C(c2ccccc2)N2CCCN12 (stereo not given) | inactive | inactive | inactive | inactive | inactive | – | – | –
CCn1c(CCNC(=O)c2ccc(Cl)cc2Cl)n[nH]c1=S | inactive | inactive | inactive | inactive | inactive | – | – | –
O=C(O)c1ccc2c(=O)n3cc(C(=O)c4ccccc4O)cc(Cl)c3nc2c1 | inactive | inactive | inactive | inactive | inactive | – | – | –
Cc1ccc(C)c(NC(=S)c2nc3ccccc3s2)c1 | inactive | – | – | inactive | inactive | 104% (active) | 143% (active) | –
O=C(O)c1ccc([N+](=O)[O-])c(CS(=O)(=O)c2ccccc2)c1 | inactive | inactive | inactive | inactive | inactive | – | – | –
COc1ccc(Cn2c(=O)c3[nH]cnc3n(-c3ccccc3C)c2=O)cc1 | inactive | inactive | inactive | inactive | inactive | – | – | –
O=C(NNC(=O)c1cc(-c2ccccc2)nn1-c1ccccc1)c1ccccc1 | inactive | inactive | inactive | inactive | inactive | – | – | –
CCN(CC)C(=S)SCC(=O)Nc1nc(=O)c2ccccc2s1 | inactive | inactive | inactive | inactive | inactive | – | – | –
COc1cc(O)c2c(=O)c(-c3ccc(O[C@@H]4O[C@H](CO)[C@@H](O)[C@H](O)[C@H]4O)cc3)coc2c1 | inactive | inactive | inactive | inactive | inactive | – | – | –
O=C(N/N=C/c1ccc(-c2ccccc2)o1)c1ccccc1O | inactive | – | inactive | inactive | inactive | 31% (active) | – | –
Cc1ccc(C)c(NC(=S)NNC(=O)c2csc3c2CCCC3)c1 | inactive | – | inactive | inactive | inactive | 20.5% (active) | – | –
CCOc1cccc2sc(NC(=O)c3ccc(Br)s3)nc12 | inactive | inactive | inactive | inactive | inactive | – | – | –
CC(Oc1ccc2ccccc2c1)C(=O)NNC(=S)NC(=O)c1ccco1 (stereo not given) | inactive | – | – | inactive | – | 93% (active) | 214% (active) | 15.3% (active)
CN(Cc1ccccc1)C(=S)NC(=O)c1ccccc1 | inactive | – | – | inactive | inactive | 21.5% (active) | 157% (active) | –
CCCCCCCCN1[C@@H](CC(C)=O)c2cc(C(F)(F)F)ccc2S1(=O)=O | inactive | – | inactive | inactive | inactive | 60.5% (active) | – | –
O=C(NCc1ccccn1)C1CCN(Cc2cccc(OCc3ccccc3)c2)CC1 | inactive | inactive | inactive | inactive | inactive | – | – | –
COCCn1c(C)cc(C(=O)COC(=O)c2ccc([N+](=O)[O-])o2)c1C | inactive | – | inactive | inactive | inactive | 22.5% (active) | – | –
S=C(Nc1ccc(Cl)cc1)c1nc2ccccc2s1 | inactive | – | inactive | inactive | – | 47.5% (active) | – | 23.8% (active)
CCC1=NN2C(=N)/C(=C/c3ccc(OS(=O)(=O)c4ccccc4)c(OC)c3)C(=O)N=C2S1 | inactive | inactive | inactive | inactive | inactive | – | – | –
Cn1c(=O)c2c(ncn2CC(=O)N/N=C/C(Cl)=C/c2ccccc2)n(C)c1=O | inactive | inactive | inactive | inactive | inactive | – | – | –
CC(=O)Nc1ccc(/C=N/NC(=O)c2cccc(S(=O)(=O)N3CCOCC3)c2)cc1 | inactive | inactive | inactive | inactive | inactive | – | – | –

SMILES | outcome [1] | outcome [2] | outcome [3] | outcome [4] | outcome [5] | potentiation [2] | potentiation [3] | activation [5]
CC(=O)C[C@H]1c2cc(C(F)(F)F)ccc2S(=O)(=O)N1Cc1ccccc1 | inactive | – | inactive | inactive | inactive | 65.5% (active) | – | –
CC(C)CNC(=S)NC(=O)c1ccc([N+](=O)[O-])cc1 | inactive | inactive | inactive | inactive | inactive | – | – | –
Cc1ccc(N(C(=O)Cn2nnc(-c3ccccc3F)n2)C(C(=O)NC2CCCC2)c2ccncc2)cc1 (stereo not given) | inactive | inactive | inactive | inactive | inactive | – | – | –
Cc1cc(C)c2c(n1)nn1c(NCCCN(C)C)cc(C)nc21 | inactive | inactive | inactive | inactive | inactive | – | – | –
CCn1c(O)c(N=NC(=S)NCC2CCCO2)c2ccccc21 (stereo not given) | inactive | inactive | inactive | inactive | inactive | – | – | –
CCOC(=O)c1ccc(-n2c(CN3CCOCC3)nc3ccc([N+](=O)[O-])cc3c2=O)cc1 | inactive | inactive | inactive | inactive | inactive | – | – | –
CCN(CC)CCCNC(=O)c1c(O)c2cc(F)cc3c2n(c1=O)C(C)CC3 (stereo not given) | inactive | inactive | inactive | inactive | inactive | – | – | –
Cc1ccc(O)c(NC(=S)NC(=O)COc2ccc(Br)cc2)c1 | inactive | inactive | inactive | inactive | inactive | – | – | –
CCCCNC(=O)CCc1c(C)nc2c(c(C)nn2-c2ccccc2)c1C | inactive | inactive | inactive | inactive | inactive | – | – | –
Cc1ccccc1CS(=O)(=O)c1nnc([C@H](Cc2ccccc2)NC(=O)OC(C)(C)C)o1 | inactive | – | inactive | inactive | inactive | 22.5% (active) | – | –
COc1c(Br)cc(/C=N/n2c(-c3ccccc3)n[nH]c2=S)c(O)c1Br | inactive | inactive | inactive | inactive | inactive | – | – | –
CC(C)c1ccc(OCC(=O)NNC(=S)NC(=O)c2cccs2)c(Br)c1 | inactive | – | inactive | inactive | inactive | 22% (active) | – | –
CCCCCCOc1ccc(N2C(=O)CC(N3CCN(C(=O)c4ccco4)CC3)C2=O)cc1 (stereo not given) | inactive | – | inactive | inactive | inactive | 17.5% (active) | – | –
CCCOc1ccccc1NS(=O)(=O)c1ccc2[nH]c(=O)[nH]c2c1 | inactive | inactive | inactive | inactive | inactive | – | – | –
O=c1oc2ccccc2c(Cl)c1CN1CCCCC1 | inactive | inactive | inactive | inactive | inactive | – | – | –
CC1(C)CC(N=c2cc(-c3ccccc3)oc3ccc(Cl)cc23)CC(C)(C)N1 | inactive | inactive | inactive | inactive | inactive | – | – | –
CCOC(=O)C1CCCN(C(=O)Cn2sc3nc(C)cc(C)c3c2=O)C1 (stereo not given) | inactive | inactive | inactive | inactive | inactive | – | – | –
Cc1ccc2cc(/C=N/NC(=O)CN3CCCCC3)c(Cl)nc2c1 | inactive | inactive | inactive | inactive | inactive | – | – | –
O=C(CN1CCCCCC1)Nc1ccc(Oc2ccccc2)cc1 | inactive | inactive | inactive | inactive | inactive | – | – | –
Cc1cc(C)cc(OCC(=O)NNC(=O)c2cc3ccccc3o2)c1 | inactive | inactive | inactive | inactive | inactive | – | – | –
O=C1C(Nc2ccc(O)cc2)=C/C(=N/S(=O)(=O)c2cccs2)c2ccccc21 | inactive | – | inactive | inactive | inactive | 17.5% (active) | – | –

SMILES | outcome [1] | outcome [2] | outcome [3] | outcome [4] | outcome [5] | potentiation [2] | potentiation [3] | activation [5]
Cc1ccc(OCCn2c(=S)[nH]c3ccccc32)c(C(C)C)c1 | inactive | – | inactive | inactive | inactive | 119% (active) | – | –
O=C(CSc1ccccn1)N1CCN(S(=O)(=O)c2ccc(Cl)cc2)CC1 | inactive | inactive | inactive | inactive | inactive | – | – | –
CC1Oc2ccccc2N(CC(=O)N2CCCCCC2)C1=O (stereo not given) | inactive | – | inactive | inactive | inactive | 27.5% (active) | – | –
O=C(Nc1ccccc1Br)c1ccccc1-c1ccccc1 | inactive | – | inactive | inactive | inactive | 29.5% (active) | – | –
CCOC(=O)C1CCN(S(=O)(=O)c2ccc3c4c2CC(=O)N4CC(C)S3)CC1 (stereo not given) | inactive | inactive | inactive | inactive | inactive | – | – | –
Cc1ccc(-c2ccc(/C=C3\C(=O)ON=C3c3ccccc3)o2)c([N+](=O)[O-])c1 | inactive | – | inactive | inactive | inactive | 29% (active) | – | –
CCCn1c(N)c(C(=O)CSc2nc3ccccc3c(=O)n2Cc2ccccc2)c(=O)[nH]c1=O | inactive | inactive | inactive | inactive | inactive | – | – | –
Cc1cc(/C=N/NC(=O)C(O)(c2ccccc2)c2ccccc2)c(C)n1-c1ccccc1 | inactive | inactive | inactive | inactive | inactive | – | – | –
CCOC(=O)C(Sc1nnc(-c2ccncc2)o1)C(C)=O (stereo not given) | inactive | inactive | inactive | inactive | inactive | – | – | –
CC1(c2ccc(OC(F)F)cc2)NC(=O)N(CC(=O)Nc2ccc3c(c2)OCO3)C1=O (stereo not given) | inactive | inactive | inactive | inactive | inactive | – | – | –
O=C(N/C(=C\c1ccc([N+](=O)[O-])cc1)C(=O)N1CCCCC1)c1ccco1 | inactive | inactive | inactive | inactive | inactive | – | – | –
O=C1C(=O)N(CCCc2ccccc2)c2ccccc21 | inactive | inactive | inactive | inactive | inactive | – | – | –
Cn1c(O)c(N=NC(=S)Nc2ccccc2F)c2cc(S(=O)(=O)N3CCOCC3)ccc21 | inactive | inactive | inactive | inactive | inactive | – | – | –
Cc1ccc(-n2c(C)cc(/C=N/NC(=O)c3ccncc3)c2C)c(C)c1 | inactive | inactive | inactive | inactive | inactive | – | – | –
Cc1ccc(NC(=S)NC(=O)c2ccc(-c3ccccc3)cc2)c(C)c1 | inactive | inactive | inactive | inactive | inactive | – | – | –
CCOC(=O)Cn1c(C(=O)OCC)cc2sccc21 | inactive | – | inactive | inactive | inactive | 35.5% (active) | – | –
CC(=O)/C=C/c1ccc2ccccc2n1 | inactive | inactive | inactive | inactive | inactive | – | – | –
O=c1cc2c(nn1Cc1c(Cl)cccc1Cl)-c1ccccc1CC2 | inactive | – | inactive | inactive | inactive | 24% (active) | – | –
CCCSc1ncnc2c1oc1ccccc12 | inactive | inactive | inactive | inactive | inactive | – | – | –
